# This is a sample that favours compounds with a hit; in the whole collection about 1.4% have one here.
# ARNT TACC3 PPI – disruptors of human ARNT/TACC3 interaction; 390,000 compounds, 0.66% hits; AlphaScreen His-ARNT PAS-B/GST-TACC3 binding, luminescence; TACC3 fragment carries E629A point mutation; inhibition, % at 9.99 µM; Q9Y6A5;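 active = mean inhibition of replicates at least 50% and at least half of replicates each reaching 50%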;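 note: 0% = complete ARNT plus TACC3 wells and 100% = ARNT alone without TACC3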
# CAL PDZ FP-1 – human CAL PDZ-peptide interaction inhibition. inhibition, % at 20 µM. purified CAL PDZ, TMR-peptide fluorescence polarization, 1 h. Q9HD26. 330,000 compounds, 0.02% hits;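 active = highest replicate inhibition of at least 40%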;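 note: plate controls were DMSO neutral control wells for no effect and unlabeled competitor peptide control wells for full effect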
#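 Material – purified CerCALP PDZ construct · Detection – FP readout, S and P plane fluorescence · Measure – percent inhibition from loss of millipolarization · Controls – unlabelled peptide for full inhibition, DMSO wells as neutral · Probe or stimulus – TMR-labelled reporter peptide T*-PRC34 bound in PDZ groove · Times – 1 h at RT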
# CAL PDZ FP-2 – inhibitors of human CAL PDZ peptide binding; purified CAL PDZ, TMR-peptide fluorescence polarization, 1 h; inhibition, % at 24.9 µM; 300,000 compounds, 0.92% hits; AID 602252;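 active = mean inhibition of at least 30% with at least half of replicates also reaching 30%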;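 note: 0% = DMSO neutral control and 100% = excess unlabeled competitor peptide PRC23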
# Dyrk1A ADPGlo – blocks rat Dyrk1A kinase activity | Q63470 | ADP-Glo luminescence, NFATc1 peptide | inhibition, % at 12.5 µM | 310,000 compounds, 0.43% hits | AID 504441; in the data active = inhibition above about 50%;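 note: plate controls were vehicle with enzyme for no effect and no enzyme for full effect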
# Numbers without * were called inactive; . = no result given; + = active, no number.
SMILES,ARNT TACC3 PPI,CAL PDZ FP-1,CAL PDZ FP-2,Dyrk1A ADPGlo
COc1ccc(NC(=O)N[C@@H]2CC[C@H](CCNC(=O)c3ccccc3F)O[C@@H]2CO)cc1,-8,.,.,.
O=C(/C=C\c1ccco1)Nc1nc(-c2ccccc2)cs1,-2,0,-8,3
C[C@@H]1CCCCO[C@@H](CN(C)C(=O)C2CCCCC2)[C@H](C)CN([C@H](C)CO)C(=O)c2cc(NC(=O)Nc3ccc4c(c3)OCO4)ccc2O1,4,.,.,.
O=C(C[C@H]1C=C[C@H](NC(=O)CN2CCOCC2)[C@H](CO)O1)NC1CCC1,1,.,.,.
CO[C@@H]1CN(C)C(=O)c2cc(NS(C)(=O)=O)ccc2OC[C@H](C)N(C(=O)C2CC2)C[C@H]1C,-5,.,.,.
C[C@H](CO)N1C[C@H](C)[C@@H](CN(C)C(=O)NC2CCCC2)Oc2ncc(C#CC3CCCCC3)cc2C1=O,4,.,.,.
CC(CCC(C)C(C)(C)C)[C@@H]1CC[C@H]2C3C[C@H](OS(O)(=S)=S)[C@H]4C[C@H](OS(O)(=S)=S)[C@@H](OS(O)(=S)=S)C[C@]4(C)[C@H]3CC[C@]12C (some centres not stated) (tested in a mixture with another compound),55*,-2,-16,70*
c1cnc(N2CCN(c3nc4ccccc4n4cnnc34)CC2)nc1,49*,-2,.,.
CCNC(=S)N(CCc1ccc(OC)c(OC)c1)Cc1cc2cc(OC)ccc2[nH]c1=O,-2,0,57*,0
Cc1ccc(-n2c(=O)[nH]c3cc(C(=O)NC4CCN(Cc5ccccc5)CC4)ccc3c2=O)cc1,-5,-1,38*,4
C[C@H](CO)N1C[C@H](C)[C@@H](CN(C)C(=O)Cc2ccccn2)Oc2ncc(-c3ccccc3)cc2C1=O,-4,.,.,.
Cc1ccc(S(=O)(=O)Nc2cccc3cccnc23)cc1,50*,-1,42*,-4
CCCC#Cc1ccc2c(c1)O[C@H](CN(C)C(=O)C1CC1)[C@H](C)CN([C@H](C)CO)S2(=O)=O,50*,.,.,.
CO[C@H]1CN(C)C(=O)c2ccc(NC(=O)c3nc4ccccc4s3)cc2OC[C@H](C)N(Cc2cncnc2)C[C@H]1C,0,.,.,.
COc1cccc(C2C(C(=O)c3ccco3)=C(O)C(=O)N2CCN(C)C)c1OC (configuration not stated),-1,-1,-3,-3
C/C(=N\NC(=S)NC1CCCCC1)c1cccs1,9,1,-7,1
COc1ccc(/C=C/C(=O)NC(=S)NNC(=O)c2cccnc2)cc1,.,-2,0,22
O=C(Nc1cccc(F)c1)N1CCN(C/C=C/c2ccccc2)CC1,1,-1,39*,-3
Cc1ccc(NC(=O)c2nnn(-c3ccc4c(c3)OCCO4)c2N)cc1,-3,-1,.,-3
CCCS(=O)(=O)c1nc(S(=O)(=O)c2ccc(C)cc2)c(NCCCN2CCCC2=O)s1,3,-1,42*,1
C[C@@H]1CN([C@H](C)CO)S(=O)(=O)c2ccc(C3=CCCC3)cc2O[C@@H]1CN(C)S(=O)(=O)c1cn(C)cn1,-8,.,.,.
COc1cc(OC)cc(C(=O)NCC(=O)OCC(=O)NCc2ccco2)c1,-2,0,-9,-4
CC(C)CCN1CC(=O)N2[C@@H](Cc3c([nH]c4ccccc34)C2(C)C)C1=O,-2,0,61*,2
O=C(COc1ccccc1)NCC1COc2ccccc2O1 (configuration not stated),-11,-4,.,-4
Oc1c(CNc2ccccc2)cc(COCc2ccccc2)c2cccnc12,57*,-1,-1,-16
SMILES,ARNT TACC3 PPI,CAL PDZ FP-1,CAL PDZ FP-2,Dyrk1A ADPGlo
COc1ccc(S(=O)(=O)Nc2nccs2)cc1OC,-6,-7,53*,7
C[C@H](CO)N1C[C@H](C)[C@@H](CN(C)C(=O)C2CCCCC2)OCCCC[C@H](C)Oc2ccc(NC(=O)CCCN(C)C)cc2C1=O,2,.,.,.
CN(Cc1ccccc1Br)C(=O)CN1C(=O)NC2(CCCCCC2)C1=O,-7,0,39*,.
c1ccc2c(c1)OCC(c1csc3ncnc(N4CCCCC4)c13)O2 (configuration not stated),-4,.,5,-3
CN(C)c1ccc(O)c2c1CC1CC3[C@@H](N(C)C)C(=O)C(C(N)=O)C(=O)[C@]3(O)C(=O)C1C2=O (some centres not stated),60*,1,2,4
COc1ccc(S(=O)(=O)NCC(=O)N(CC(=O)NCc2ccccc2)Cc2ccco2)cc1,-19,0,-1,1
CCc1ccc2nc(N(CCN(C)C)C(=O)c3ccc4ccccc4c3)sc2c1,3,-2,69*,0
O=c1[nH]c2nc(Cl)nc(Cl)c2[nH]1,-3,-1,81*,1
CC(=O)c1cnc2nc(SCc3ccc(Cl)cc3)nn2c1C,1,.,178*,7
CCOCCCNc1nc(=S)[nH]c2cc(OC)c(OC)cc12,.,-3,-2,3
CC1(C)CC(=O)C(C=NCCN2CCNC2=O)=C(O)C1,-9,0,52*,6
Cc1ccc(C)c(N2CCN(Cc3nnnn3C3CCCCC3)CC2)c1,-7,0,3,-8
Cc1ccc(C(=O)NC(=S)NNC(=O)c2ccccc2O)cc1,2,0,-7,2
Cc1nnc(SCC(=O)Nc2nccs2)s1,-26,1,79*,.
C[C@@H]1CN([C@H](C)CO)C(=O)Cc2cc(NC(=O)NC3CCCCC3)ccc2O[C@H]1CN(C)CC1CC1,-8,.,.,.
COc1ccc(NC(=O)CC(CC(=O)O)c2cc(OC)c(OC)c(OC)c2)cc1 (configuration not stated),-8,0,59*,0
COc1cccc(C=Nc2ccccc2C(=O)Nc2nccs2)c1OC,19,0,.,3
COc1ccc(CN(C)C[C@@H]2Oc3ccc(NC(=O)NC(C)C)cc3CC(=O)N([C@H](C)CO)C[C@@H]2C)cc1,14,.,.,.
COc1ccc(CN2C(=O)c3cccnc3C2=O)cc1S(=O)(=O)N1CC(C)CC(C)C1 (configuration not stated),29*,-1,4,8
CCCN(C)C[C@H]1Oc2cc(-c3ccccc3OC)ccc2S(=O)(=O)N([C@H](C)CO)C[C@H]1C,11,.,.,.
C[C@@H]1CN([C@@H](C)CO)C(=O)c2cc(NC(=O)Nc3cccc4ccccc34)ccc2O[C@@H]1CN(C)S(=O)(=O)c1cn(C)cn1,3,.,.,.
CCOc1ccc(NS(=O)(=O)c2ccc(NC(=O)c3ccccc3C(=O)O)cc2)cc1,4,0,76*,-5
COc1ccc(-n2nc(C(=O)NCC(=O)N3CCN(c4ccccc4F)CC3)c3ccccc3c2=O)cc1,.,-1,73*,6
COc1ccc(C(=O)OCC(=O)Nc2nnc(-c3ccccc3)o2)cc1,.,0,0,1
Cc1ccc(/C=C2\C(=O)Nc3ccccc32)o1,10,-1,1,81*
O=C1c2ccccc2C(=O)C1c1ccncc1,8,-1,-1,35
COc1ccccc1C(=O)COC(=O)Cc1n[nH]c(=O)c2ccccc12,1,-3,31*,8
CCN1CCN(C(c2cc(OC)ccc2OC)c2nnnn2Cc2ccccc2)CC1 (configuration not stated),-5,-1,54*,1
CC(C)Oc1ccc(C2CC(=O)N(c3cccc(/C=C/C(=O)O)c3)C2=O)cc1 (configuration not stated),+,-1,-2,-8

# Compound activity deposited in PubChem BioAssay by Broad Institute.
